Converted amounts (≈) assume the structure as drawn.
Experiments:
[1] = system: Escherichia coli; experiment: Minimal inhibitory activity against the Escherichia coli (EC14); type: functional
In short: (§1)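 Agar dilution: compounds diluted in 0.1 M phosphate buffer pH 7.0, incorporated into Mueller-Hinton agar with 1% Bacto-Supplement C at 50 °C. Overnight cultures diluted to ~1×10^4 cells/µL, 1 µL spotted onto plates; incubated overnight at 35 °C in ambient air. MIC = lowest concentration preventing visible growth.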

[2] = system: Escherichia coli; experiment: Minimal inhibitory activity against the E. coli(TEM beta lactamase containing); type: functional; in short: as §1
[3] = system: Enterobacter cloacae; experiment: Minimal inhibitory activity against the Enterobacter cloacae (265A beta lactamase containing); type: functional; in short: as §1
[4] = system: Enterobacter cloacae; experiment: Minimal inhibitory activity against the Enterobacter cloacae (EB5); type: functional; in short: as §1
[5] = system: Haemophilus influenzae; experiment: Minimal inhibitory activity against the Haemophilus influenzae (C.L); type: functional; in short: as §1
[6] = system: Klebsiella; experiment: Minimal inhibitory activity against the Klebsiella(KAE beta lactamase containing); type: functional; in short: as §1
[7] = system: Klebsiella; experiment: Minimal inhibitory activity against the Klebsiella (X26); type: functional; in short: as §1
[8] = system: Morganella morganii; experiment: Minimal inhibitory activity against the Proteus morganii (PR15); type: functional; in short: as §1
[9] = system: Pseudomonas aeruginosa; experiment: Minimal inhibitory activity against the Pseudomonas aeruginosa (X528); type: functional; in short: as §1
[10] = system: Providencia rettgeri; experiment: Minimal inhibitory activity against the Proteus rettgeri (C24); type: functional; in short: as §1
[11] = system: Salmonella; experiment: Minimal inhibitory activity against the Salmonella (X514); type: functional; in short: as §1
[12] = system: Staphylococcus epidermidis; experiment: Minimal inhibitory activity against the Staphylococcus epidermidis (222); type: functional; in short: as §1
[13] = system: Staphylococcus aureus; experiment: Minimal inhibitory activity against the Staphylococcus aureus (X1.1); type: functional; in short: as §1
[14] = system: Streptococcus pneumoniae; experiment: Minimal inhibitory activity against the Streptococcus pneumoniae (PARK); type: functional; in short: as §1
[15] = system: Streptococcus pyogenes; experiment: Minimal inhibitory activity against the Streptococcus pyogenes (C203); type: functional; in short: as §1
[16] = Half-life was evaluated for pharmacokinetic data in rats.; type: ADME, organism-based; conditions: rat, in vivo
In short: (§2)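 Male Sprague-Dawley rats given 20 mg/kg IV in saline via indwelling jugular vein cannula; serial blood sampling through cannula, plasma and urine collected over 4 h. Drug levels by agar well diffusion bioassay with E. coli ATCC 4157 (detection limit ≤0.80 μg/mL). Half-life = 0.693/β from terminal plasma slope; urinary recovery as percent of administered dose.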

[17] = organism: Rattus norvegicus; experiment: Urinary recovery was evaluated for pharmacokinetic data in rats; type: organism-based; conditions: Urine; in short: as §2
[18] = system: Enterobacter cloacae; experiment: Truncation of the zone of inhibition was graded for Enterobacter cloacae EB17 on a 30 ug disk of test compound; type: functional
In short: (§3)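 Cefoxitin disk approximation: Mueller-Hinton agar swab-inoculated with ~1×10^8 cells/mL of inducible Enterobacter strains; 30 µg test-compound disks plus 30 µg cefoxitin disks placed ~15 mm from their edge. Overnight at 35 °C in ambient air; truncation of inhibition zone on cefoxitin-proximal side graded as a measure of induced β-lactamase effect.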

[19] = system: Enterobacter cloacae; experiment: Truncation of the zone of inhibition was graded for Enterobacter cloacae EB5 on a 30 ug disk of test compound; type: functional; in short: as §3
[20] = system: Enterobacter cloacae; experiment: Truncation of the zone of inhibition was graded for Enterobacter cloacae EB57 on a 30 ug disk of test compound; type: functional; in short: as §3
[21] = Half-life was evaluated for pharmacokinetic data in rats; type: ADME, organism-based; conditions: rat, in vivo
In short: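 Male Sprague-Dawley rats, single 20 mg/kg intravenous dose in saline via indwelling jugular vein cannula; serial blood sampling from the same cannula over 4 h. Plasma levels measured by agar well diffusion bioassay with E. coli ATCC 4157 (detection limit ≤0.80 µg/mL). Half-life calculated as 0.693/β, β being the terminal slope of the plasma concentration–time curve.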

Compound	MIC [1] [µg/mL]	MIC [2] [µg/mL]	MIC [3] [µg/mL]	MIC [4] [µg/mL]	MIC [5] [µg/mL]	MIC [6] [µg/mL]	MIC [7] [µg/mL]	MIC [8] [µg/mL]	MIC [9] [µg/mL]	MIC [10] [µg/mL]	MIC [11] [µg/mL]	MIC [12] [µg/mL]	MIC [13] [µg/mL]	MIC [14] [µg/mL]	MIC [15] [µg/mL]	Recovery [17] [%]	Zone diameter [18] [mm]	Zone diameter [19] [mm]	Zone diameter [20] [mm]	further results
CO/N=C(\C(=O)N[C@@H]1C(=O)N2C(C(=O)[O-])=C([n+]3cc(C)ccc3C)CC[C@H]12)c1csc(N)n1	0.125 (≈ 0.266 µM)	0.125 (≈ 0.266 µM)	1 (≈ 2.13 µM)	0.25 (≈ 0.531 µM)	0.5 (≈ 1.06 µM)	2 (≈ 4.25 µM)	0.125 (≈ 0.266 µM)	0.25 (≈ 0.531 µM)	128 (≈ 272 µM)	0.25 (≈ 0.531 µM)	0.125 (≈ 0.266 µM)	8 (≈ 17 µM)	4 (≈ 8.5 µM)	0.06 (≈ 0.128 µM)	0.03 (≈ 0.0638 µM)					
CO/N=C(\C(=O)N[C@@H]1C(=O)N2C(C(=O)[O-])=C([n+]3cccc4c3CCC4)CC[C@H]12)c1csc(N)n1	0.06 (≈ 0.124 µM)	0.5 (≈ 1.04 µM)	1 (≈ 2.07 µM)	0.125 (≈ 0.259 µM)	0.5 (≈ 1.04 µM)	8 (≈ 16.6 µM)	0.03 (≈ 0.0622 µM)	0.25 (≈ 0.518 µM)	128 (≈ 265 µM)	0.5 (≈ 1.04 µM)	0.03 (≈ 0.0622 µM)	4 (≈ 8.29 µM)	2 (≈ 4.14 µM)	0.03 (≈ 0.0622 µM)	0.03 (≈ 0.0622 µM)	82.3				half-life [16]: 20.1 min
CO/N=C(\C(=O)N[C@@H]1C(=O)N2C(C(=O)[O-])=C([n+]3ccccc3)CC[C@H]12)c1csc(N)n1	0.06 (≈ 0.136 µM)	0.06 (≈ 0.136 µM)	2 (≈ 4.52 µM)	0.125 (≈ 0.283 µM)	0.5 (≈ 1.13 µM)	8 (≈ 18.1 µM)	0.03 (≈ 0.0678 µM)	0.25 (≈ 0.565 µM)	128 (≈ 289 µM)	0.5 (≈ 1.13 µM)	0.03 (≈ 0.0678 µM)	8 (≈ 18.1 µM)	4 (≈ 9.04 µM)	0.03 (≈ 0.0678 µM)	0.03 (≈ 0.0678 µM)	82.6	30	30	31	half-life [16]: 21.2 min
CO/N=C(\C(=O)N[C@@H]1C(=O)N2C(C(=O)[O-])=C([n+]3ccc4c(c3)ncn4C)CC[C@H]12)c1csc(N)n1	0.06 (≈ 0.121 µM)	0.5 (≈ 1.01 µM)	1 (≈ 2.01 µM)	0.125 (≈ 0.252 µM)	0.5 (≈ 1.01 µM)	4 (≈ 8.06 µM)	0.06 (≈ 0.121 µM)	0.5 (≈ 1.01 µM)	128 (≈ 258 µM)	0.25 (≈ 0.504 µM)	0.06 (≈ 0.121 µM)	8 (≈ 16.1 µM)	4 (≈ 8.06 µM)	0.06 (≈ 0.121 µM)	0.06 (≈ 0.121 µM)					
CO/N=C(\C(=O)N[C@@H]1C(=O)N2C(C(=O)[O-])=C(C[n+]3ccccc3)CC[C@H]12)c1csc(N)n1																87.9	35	26	26	half-life [21]: 22.9 min
CC(C)(O/N=C(\C(=O)N[C@@H]1C(=O)N2C(C(=O)[O-])=C(C[n+]3ccccc3)CS[C@H]12)c1csc(N)n1)C(=O)O [CEFTAZIDIME]	0.06 (≈ 0.11 µM)	0.125 (≈ 0.229 µM)	32 (≈ 58.5 µM)		0.06 (≈ 0.11 µM)	0.5 (≈ 0.915 µM)	0.06 (≈ 0.11 µM)	0.5 (≈ 0.915 µM)	2 (≈ 3.66 µM)		0.125 (≈ 0.229 µM)	16 (≈ 29.3 µM)	8 (≈ 14.6 µM)	0.06 (≈ 0.11 µM)	0.06 (≈ 0.11 µM)	100				half-life [21]: 22.9 min
Cc1cc[n+](C2=C(C(=O)[O-])N3C(=O)[C@@H](NC(=O)/C(=N\OCc4ccccc4)c4csc(N)n4)[C@H]3CC2)cc1C	2 (≈ 3.66 µM)	1 (≈ 1.83 µM)	8 (≈ 14.6 µM)	4 (≈ 7.32 µM)	0.125 (≈ 0.229 µM)	128 (≈ 234 µM)	0.06 (≈ 0.11 µM)	2 (≈ 3.66 µM)	128 (≈ 234 µM)	8 (≈ 14.6 µM)	1 (≈ 1.83 µM)	2 (≈ 3.66 µM)	1 (≈ 1.83 µM)	0.015 (≈ 0.0274 µM)	0.03 (≈ 0.0549 µM)					
CO/N=C(\C(=O)N[C@@H]1C(=O)N2C(C(=O)[O-])=C([n+]3ccc(C)c(C)c3)CC[C@H]12)c1csc(N)n1	0.06 (≈ 0.128 µM)	0.06 (≈ 0.128 µM)	0.25 (≈ 0.531 µM)	0.125 (≈ 0.266 µM)	0.25 (≈ 0.531 µM)	4 (≈ 8.5 µM)	0.06 (≈ 0.128 µM)	0.125 (≈ 0.266 µM)	128 (≈ 272 µM)	0.06 (≈ 0.128 µM)	0.03 (≈ 0.0638 µM)	4 (≈ 8.5 µM)	2 (≈ 4.25 µM)	0.015 (≈ 0.0319 µM)	0.03 (≈ 0.0638 µM)		30	30	31	
CO/N=C(\C(=O)N[C@@H]1C(=O)N2C(C(=O)[O-])=C([n+]3cccc4c3CCCC4)CC[C@H]12)c1csc(N)n1	0.125 (≈ 0.252 µM)	1 (≈ 2.01 µM)	2 (≈ 4.03 µM)	0.25 (≈ 0.503 µM)	0.5 (≈ 1.01 µM)	16 (≈ 32.2 µM)	0.125 (≈ 0.252 µM)	1 (≈ 2.01 µM)	128 (≈ 258 µM)	4 (≈ 8.06 µM)	0.125 (≈ 0.252 µM)	8 (≈ 16.1 µM)	2 (≈ 4.03 µM)	0.06 (≈ 0.121 µM)	0.06 (≈ 0.121 µM)					
CO/N=C(\C(=O)N[C@@H]1C(=O)N2C(C(=O)[O-])=C(C[n+]3ccccc3)CS[C@H]12)c1csc(N)n1																	30	30	30	

— ChEMBL document CHEMBL1124365, “3-Quaternary ammonium 1-carba-1-dethiacephems” (J Med Chem, 1989)
